From PubChem
PglD inh – C. jejuni PglD acetyltransferase inhibitors, primary screen, biochemical, DTNB colorimetric, single point; purified PglD enzyme, DTNB colorimetric CoA detection; inhibition, % at 12.5 µM; actives 0.098% (n = 360,000); AID 602405, 2012; in the data active = inhibition above about 16%, passing the limit was not always enough
Cneo AK release – Cryptococcus neoformans cell lysis inducers, primary screen, AK release luminescence, single concentration; AID 651654, 2012; lysis activity, % at 15 µM; actives 0.2% (n = 360,000); C. neoformans lysis, adenylate kinase release luminescence, 4 h; normalised: neutral wells 0, clomiphene wells 100;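 active = mean lysis activity across replicates of at least 80%, whatever share of replicates individually reach that level; inactive = mean lysis activity below 80%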
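Schedule: static 4 h at 37 °C with compound, 1 h detection; system: C. neoformans cells; benchmarks: Clomiphene as positive control; buffer or medium: fresh YPD medium; measure: luminescence rise reflecting yeast cell lysis; measured by: luminescent adenylate kinase detection reagent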
RAD52 inh – RAD52 DNA annealing inhibitors, primary screen, biochemical, FRET, single point, set 2; inhibition, % at 18.7 µM; recombinant RAD52 DNA annealing, FRET fluorescence; actives 0.46% (n = 360,000);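 active = every replicate showing at least 50% inhibition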
RAD54 inh – inhibitors of human RAD54 branch migration, primary screen, biochemical, fluorescence, single point. DNA repair and recombination protein RAD54-like (Homo sapiens), Q92698. RAD54 Holliday junction branch migration, FAM/BHQ fluorescence. inhibition, % at 10.4 µM. actives 0.14% (n = 360,000). AID 602329, 2012;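 active = mean normalized replicate activity at least 40 and at least half of replicates scoring 40 or more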;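 note: 0% = median of neutral control wells and 100% = median of positive control wells; inhibitors cause a drop in the FAM fluorescence signal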
Target sequence (Q92698 whole entry, looked up): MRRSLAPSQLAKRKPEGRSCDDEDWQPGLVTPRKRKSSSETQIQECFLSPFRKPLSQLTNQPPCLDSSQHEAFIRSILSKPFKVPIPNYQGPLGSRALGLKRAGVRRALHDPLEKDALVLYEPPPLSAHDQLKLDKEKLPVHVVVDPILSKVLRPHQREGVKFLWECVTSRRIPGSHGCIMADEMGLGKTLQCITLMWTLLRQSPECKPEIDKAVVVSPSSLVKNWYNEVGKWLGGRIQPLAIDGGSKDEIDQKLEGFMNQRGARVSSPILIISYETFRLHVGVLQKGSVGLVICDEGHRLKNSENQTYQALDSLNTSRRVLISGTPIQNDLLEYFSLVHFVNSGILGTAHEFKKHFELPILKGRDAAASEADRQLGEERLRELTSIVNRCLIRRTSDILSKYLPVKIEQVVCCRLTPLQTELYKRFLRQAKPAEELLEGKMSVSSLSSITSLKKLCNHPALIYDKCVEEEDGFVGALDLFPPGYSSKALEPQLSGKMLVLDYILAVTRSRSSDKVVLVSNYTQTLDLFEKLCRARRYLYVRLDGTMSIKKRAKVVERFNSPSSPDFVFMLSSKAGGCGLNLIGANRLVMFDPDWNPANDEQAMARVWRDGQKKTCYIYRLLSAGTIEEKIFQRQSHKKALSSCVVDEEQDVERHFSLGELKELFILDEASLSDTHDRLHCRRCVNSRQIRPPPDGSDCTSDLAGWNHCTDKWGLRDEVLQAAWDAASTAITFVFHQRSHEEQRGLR
rRNA inh HTS – reduced GFP signal of wild-type E. coli, primary screen, bacterial rRNA inhibitor project, GFP/RFP fluorescence, OD600, single point; actives 1.6% (n = 350,000); E. coli WT GFP vs humanized-ribosome RFP mutants, 24 h; active compounds read low; DMSO median 0, no signal -100; GFP signal change (wild-type ribosome), % (test concentration not listed);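 active = significant combined selectivity score with lowered wild-type GFP, culture density cut under 30%, mutant RFP and density less affected; inactive = any of these conditions unmet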
* hit, by the source's call; nt = not tested or not shown. Rows were chosen to be rich in hits. Some 1.9% of all compounds tested hit in one or more screens of this group.

SMILES	PglD inh	Cneo AK release	RAD52 inh	RAD54 inh	rRNA inh HTS
CCC1=NN(C(=O)c2ccc(Br)cc2)C(O)(c2ccc(C)cc2)C1 (configuration not stated)	nt	nt	-6.3	nt	-30.2*
Cc1cccc(C2Nc3ccccc3C(=O)N2CCc2ccccc2)n1 (configuration not stated)	9.1	-1.4	-1.0	-8.2	1.6
CCOC(=O)Nc1ccc2c(c1)C(=NO)c1ccccc1-2	nt	nt	-27.3	nt	-68.2
O=C(N[C@H]1CC[C@@H](CCn2cc(-c3ccccc3)nn2)O[C@H]1CO)c1cnccn1	-0.8	-0.8	3.5	-5.6	2.7
C[C@@H]1CN([C@@H](C)CO)C(=O)c2cccc(NS(=O)(=O)c3ccccc3)c2O[C@H]1CN(C)Cc1ccccc1	2.7	40.6	23.7	0.0	1.4
CS(=O)(=O)Nc1ccc2c(c1)[C@@H]1C[C@@H](CC(=O)NCc3cc(F)ccc3F)O[C@@H](CO)[C@@H]1O2	-2.3	6.8	2.7	-7.7	0.4
CCN1C(=O)CC(c2ccccc2)N(C2CCCC2)c2nc(Nc3ccc(C(=O)NC4CCN(C)CC4)cc3OC)ncc21 (configuration not stated)	-0.9	-1.4	nt	44.4	nt
COCC(=O)N1CCCCN2[C@@H](CO)[C@@H](c3ccc(-c4ccccc4)cc3)[C@@H]2C1	-0.8	50.6	-5.0	2.4	0.7
CCOC(=O)c1cnc2c(C)cc(Cl)cc2c1NCCCN1CCOCC1	10.1	3.6	12.5	57.0*	-30.6
CC(=O)N1CC(C)Sc2ccc(S(=O)(=O)NCc3ccc(F)cc3)cc21 (configuration not stated)	-6.4	0.6	-3.1	3.7	-25.6*
CCCCN(C)CCNC(=O)c1ccc(Cn2c(=S)[nH]c3ccc(Br)cc3c2=O)cc1	nt	nt	5.2	nt	-52.8*
Nc1nc(-c2ccc(Oc3ccccc3)cc2)cs1	0.6	-0.8	-7.3	0.9	8.0
COc1ccc(/C=C/C(=O)Nc2ccccc2F)cc1S(=O)(=O)N1CCOCC1	2.0	-0.3	-6.3	2.1	-19.8*
C[C@@H]1CCCCO[C@@H](CN(C)C(=O)c2ccncc2)[C@H](C)CN([C@@H](C)CO)C(=O)c2cc(NS(C)(=O)=O)ccc2O1	0.4	1.1	-8.6	-0.1	4.4
Cc1ccc(NC(=S)NCc2ccc(Cl)cc2)c(OC(F)F)c1	-2.2	344.1*	-5.8	-0.7	-66.8
COc1ccc(C)cc1-n1c(=O)c2ccccc2c2ccccc2c1=O	nt	nt	-12.1	nt	-26.2*
CC(C(=O)NC1C=CS(=O)(=O)C1)N1C(=O)/C(=C\c2ccccc2)SC1=S (configuration not stated)	-6.4	-0.8	-27.2	-2.6	-16.3*
Oc1ccc(-c2csc(-c3ccccc3)n2)cc1O	0.8	4.5	-3.3	11.5	-33.6*
COc1ccc(CC(=O)Nc2ccc(C)c(S(=O)(=O)N3CCCCCC3)c2)cc1	-7.0	-2.3	-34.6	-5.1	0.6
COc1ccccc1NC(=O)NCCc1c[nH]c2ccccc12	nt	nt	-11.2	nt	-21.8*
CC1(c2cccc(Br)c2)NC(=O)N(CC(=O)Nc2ccc3c(c2)OCO3)C1=O (configuration not stated)	-10.2	11.3	-7.0	-5.6	-22.0*
COc1ccc(-c2cnc3c(c2)C(=O)N([C@@H](C)CO)C[C@@H](C)[C@H](CN(C)C(=O)C2CCC2)O3)cc1	0.9	0.5	3.5	-1.6	0.5
COc1ccccc1-c1nc(SCC(=O)Nc2ccccc2)n[nH]1	0.1	2.4	-5.7	-15.7	-8.4
CCC(=O)N1[C@@H]2c3cccc(=O)n3C[C@H]1[C@H](CO)[C@H]2C(=O)NCc1ccccc1	-1.3	93.2*	6.6	2.2	2.2
Cc1noc(C)c1NC(=O)N1C[C@@H](O)COC[C@H]2O[C@@H](CC(=O)NCC3CC3)CC[C@@H]21	1.5	-2.2	3.3	-5.4	0.4
SMILES	PglD inh	Cneo AK release	RAD52 inh	RAD54 inh	rRNA inh HTS
C[C@@H]1CCCCO[C@H](CN(C)S(C)(=O)=O)[C@@H](C)CN([C@H](C)CO)C(=O)c2cc(NS(C)(=O)=O)ccc2O1	3.3	1.1	nt	-1.4	0.9
C[C@@H]1CCCCO[C@@H](CN(C)C(=O)CCCN(C)C)[C@@H](C)CN([C@H](C)CO)C(=O)c2cc(NC(=O)Cc3ccccc3)ccc2O1	-45.7	103.8*	17.3	-1.6	7.8
Cc1cc(/C=C(\C#N)C(=O)NCCc2c[nH]c3ccccc23)c(C)n1C	nt	nt	-11.1	nt	-38.5*
Nc1nc(SCc2ccccc2)c2ncn(Cc3ccccc3)c2n1	-7.1	-0.7	-41.9	-1.9	-16.5*
COC(=O)c1cccc(NC(=O)c2ccc(S(=O)(=O)N(C)c3ccccc3OC)cc2)c1	-1.0	-5.7	-9.3	-6.4	-12.7
CC1C(=O)Nc2ccccc2N1C(=O)c1ccc(Cl)c(Cl)c1 (configuration not stated)	4.0	-0.7	8.9	2.4	-26.8*
COC(=O)Nc1cc(C(=O)c2ccc(Cl)cc2Cl)c[nH]1	5.2	1.1	-38.1	-2.3	-46.5*
C[C@@H]1CN([C@@H](C)CO)S(=O)(=O)c2ccc(C#C[C@@H](C)O)cc2O[C@@H]1CN(C)C(=O)C1CCCCC1	5.3	105.2*	14.3	3.4	1.3
CC(C)c1nnc(NC(=O)C2CCCCC2)s1	4.0	-1.3	-0.3	-6.0	-0.6
CCOC(=O)CN(C(=O)CSc1nnc(CNc2ccc(C)cc2C)o1)c1ccccc1	2.8	1.1	-7.4	-9.6	-22.7*
COc1ccc(NC(=O)CN2CCN(c3ccccc3Cl)CC2)cc1	-1.5	1.4	nt	-19.6	nt
Cc1scc(C(=O)NNC(=S)NC(C)c2ccccc2)c1C (configuration not stated)	nt	nt	-1.5	nt	-20.4*
C=CCS(=O)(=O)c1cccc2cccnc12	nt	nt	-16.6	nt	24.2
CCOC(=O)c1cnc2c(Cl)cc(Cl)cc2c1NCCCN1CCOCC1	-6.9	-0.6	-21.2	17.9	-22.5
C[C@H](CO)N1C[C@H](C)[C@@H](CN(C)C(=O)c2ccncc2)Oc2ncc(-c3ccc(F)cc3)cc2C1=O	nt	nt	nt	nt	5.1
CCN1[C@H](C(=O)NCc2cccc(OC)c2)[C@@H](CO)[C@@H]2Cn3c(ccc(C4=CCCC4)c3=O)[C@@H]21	-1.2	-0.3	-29.8	-12.2	-2.2
CCCC(=O)N1CCC2(CC1)CN(C(=O)CN1CCOCC1)[C@@H](CO)c1c2c2ccc(OC)cc2n1C	nt	nt	nt	nt	-0.5
